Reference: article PMC7744997 (Clinical Infectious Diseases: An Official Publication of …, 2020)

Tests used:
[1] = Laboratory safety in RSV-infected infants; type: in vivo, human
Procedure, shortened: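 Clinical laboratory tests were run in RSV-infected infants (>1 to ≤24 months) given oral drug or placebo once daily for 7 days. Abnormalities were graded with the DMID Pediatric Toxicity Tables (November 2007 version). Patients were followed for 28 days after randomisation.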

[2] = tested on: RSV-A and RSV-B strains; conditions: panel of laboratory-derived and clinically isolated RSV-A and RSV-B strains, in vitro; cited from earlier work
[3] = tested on: RSV; conditions: healthy volunteers, 75–500 mg once daily for 7 days; cited from earlier work

CS(=O)(=O)CCCn1c(Cn2c(=O)n(CC(F)(F)F)c3ccncc32)cc2cc(Cl)ccc21 [JNJ-53718678]
Chloride: Below (treatment-emergent nongraded abnormality) ([1]; Low (cohorts 1a,2a,3a), n=12): 0 no. (%)
Eosinophils: Above (treatment-emergent nongraded abnormality) ([1]; Low (cohorts 1a,2a,3a), n=12): 4 (33) no. (%)
Eosinophils: Below (treatment-emergent nongraded abnormality) ([1]; Low (cohorts 1a,2a,3a), n=12): 0 no. (%)
Erythrocytes: Above (treatment-emergent nongraded abnormality) ([1]; Low (cohorts 1a,2a,3a), n=12): 1 (8) no. (%)
Erythrocytes: Below (treatment-emergent nongraded abnormality) ([1]; Low (cohorts 1a,2a,3a), n=12): 0 no. (%)
Hemoglobin Grade 1 (treatment-emergent worst toxicity grade) ([1]; Low (cohorts 1a,2a,3a), n=12): 1 (8) no. (%)
Hemoglobin Grade 2 (treatment-emergent worst toxicity grade) ([1]; Low (cohorts 1a,2a,3a), n=12): 0 no. (%)
Hyperkalemia Grade 1 (treatment-emergent worst toxicity grade) ([1]; Low (cohorts 1a,2a,3a), n=12): 4 (33) no. (%)
Hyperkalemia Grade 2 (treatment-emergent worst toxicity grade) ([1]; Low (cohorts 1a,2a,3a), n=12): 0 no. (%)
Hypoglycemia Grade 1 (treatment-emergent worst toxicity grade) ([1]; Low (cohorts 1a,2a,3a), n=12): 0 no. (%)
Hyponatremia Grade 2 (treatment-emergent worst toxicity grade) ([1]; Low (cohorts 1a,2a,3a), n=12): 1 (8) no. (%)
Leukocytes: Above (treatment-emergent nongraded abnormality) ([1]; Low (cohorts 1a,2a,3a), n=12): 1 (8) no. (%)
Lymphocytes: Above (treatment-emergent nongraded abnormality) ([1]; Low (cohorts 1a,2a,3a), n=12): 2 (17) no. (%)
Lymphocytes: Below (treatment-emergent nongraded abnormality) ([1]; Low (cohorts 1a,2a,3a), n=12): 0 no. (%)
Eosinophils/leukocytes: Above (treatment-emergent nongraded abnormality) ([1]; Mid (cohorts 1b,2b,3b), n=9): 3 (33) no. (%)
Eosinophils/leukocytes: Below (treatment-emergent nongraded abnormality) ([1]; Mid (cohorts 1b,2b,3b), n=9): 0 no. (%)
Lymphocytes/leukocytes: Above (treatment-emergent nongraded abnormality) ([1]; Mid (cohorts 1b,2b,3b), n=9): 3 (33) no. (%)
Lymphocytes/leukocytes: Below (treatment-emergent nongraded abnormality) ([1]; Mid (cohorts 1b,2b,3b), n=9): 1 (11) no. (%)
Monocytes/leukocytes: Above (treatment-emergent nongraded abnormality) ([1]; Mid (cohorts 1b,2b,3b), n=9): 3 (33) no. (%)
Monocytes/leukocytes: Below (treatment-emergent nongraded abnormality) ([1]; Mid (cohorts 1b,2b,3b), n=9): 1 (11) no. (%)
Neutrophils/leukocytes: Above (treatment-emergent nongraded abnormality) ([1]; Mid (cohorts 1b,2b,3b), n=9): 1 (11) no. (%)
Neutrophils/leukocytes: Below (treatment-emergent nongraded abnormality) ([1]; Mid (cohorts 1b,2b,3b), n=9): 3 (33) no. (%)
Eosinophils: Above (treatment-emergent nongraded abnormality) ([1]; Mid (cohorts 1b,2b,3b), n=11): 2 (18) no. (%)
Eosinophils: Below (treatment-emergent nongraded abnormality) ([1]; Mid (cohorts 1b,2b,3b), n=11): 0 no. (%)
Lymphocytes: Above (treatment-emergent nongraded abnormality) ([1]; Mid (cohorts 1b,2b,3b), n=11): 2 (18) no. (%)
Lymphocytes: Below (treatment-emergent nongraded abnormality) ([1]; Mid (cohorts 1b,2b,3b), n=11): 0 no. (%)
Alkaline phosphatase: Above (treatment-emergent nongraded abnormality) ([1]; Mid (cohorts 1b,2b,3b), n=12): 1 (8) no. (%)
Alkaline phosphatase: Below (treatment-emergent nongraded abnormality) ([1]; Mid (cohorts 1b,2b,3b), n=12): 2 (17) no. (%)
Bicarbonate: Above (treatment-emergent nongraded abnormality) ([1]; Mid (cohorts 1b,2b,3b), n=12): 2 (17) no. (%)
Bicarbonate: Below (treatment-emergent nongraded abnormality) ([1]; Mid (cohorts 1b,2b,3b), n=12): 2 (17) no. (%)
Chloride: Above (treatment-emergent nongraded abnormality) ([1]; Mid (cohorts 1b,2b,3b), n=12): 2 (17) no. (%)
Chloride: Below (treatment-emergent nongraded abnormality) ([1]; Mid (cohorts 1b,2b,3b), n=12): 1 (8) no. (%)
Erythrocytes: Above (treatment-emergent nongraded abnormality) ([1]; Mid (cohorts 1b,2b,3b), n=12): 1 (8) no. (%)
Erythrocytes: Below (treatment-emergent nongraded abnormality) ([1]; Mid (cohorts 1b,2b,3b), n=12): 2 (17) no. (%)
Hemoglobin Grade 1 (treatment-emergent worst toxicity grade) ([1]; Mid (cohorts 1b,2b,3b), n=12): 1 (8) no. (%)
Hemoglobin Grade 2 (treatment-emergent worst toxicity grade) ([1]; Mid (cohorts 1b,2b,3b), n=12): 1 (8) no. (%)
Hyperkalemia Grade 1 (treatment-emergent worst toxicity grade) ([1]; Mid (cohorts 1b,2b,3b), n=12): 3 (25) no. (%)
Hyperkalemia Grade 2 (treatment-emergent worst toxicity grade) ([1]; Mid (cohorts 1b,2b,3b), n=12): 1 (8.3) no. (%)
Hypoglycemia Grade 1 (treatment-emergent worst toxicity grade) ([1]; Mid (cohorts 1b,2b,3b), n=12): 0 no. (%)
Hyponatremia Grade 2 (treatment-emergent worst toxicity grade) ([1]; Mid (cohorts 1b,2b,3b), n=12): 0 no. (%)
Leukocytes: Above (treatment-emergent nongraded abnormality) ([1]; Mid (cohorts 1b,2b,3b), n=12): 2 (17) no. (%)
Urea: Above (treatment-emergent nongraded abnormality) ([1]; Mid (cohorts 1b,2b,3b), n=12): 0 no. (%)
Urea: Below (treatment-emergent nongraded abnormality) ([1]; Mid (cohorts 1b,2b,3b), n=12): 4 (33) no. (%)
Urea: Above (treatment-emergent nongraded abnormality) ([1]; Mid-high (cohort 1c), n=3): 0 no. (%)
Urea: Below (treatment-emergent nongraded abnormality) ([1]; Mid-high (cohort 1c), n=3): 0 no. (%)
Alkaline phosphatase: Above (treatment-emergent nongraded abnormality) ([1]; Mid-high (cohort 1c), n=4): 0 no. (%)
Alkaline phosphatase: Below (treatment-emergent nongraded abnormality) ([1]; Mid-high (cohort 1c), n=4): 1 (25) no. (%)
Bicarbonate: Above (treatment-emergent nongraded abnormality) ([1]; Mid-high (cohort 1c), n=4): 0 no. (%)
Bicarbonate: Below (treatment-emergent nongraded abnormality) ([1]; Mid-high (cohort 1c), n=4): 1 (25) no. (%)
Chloride: Above (treatment-emergent nongraded abnormality) ([1]; Mid-high (cohort 1c), n=4): 2 (50) no. (%)
Chloride: Below (treatment-emergent nongraded abnormality) ([1]; Mid-high (cohort 1c), n=4): 0 no. (%)
Eosinophils/leukocytes: Above (treatment-emergent nongraded abnormality) ([1]; Mid-high (cohort 1c), n=4): 1 (25) no. (%)
Eosinophils/leukocytes: Below (treatment-emergent nongraded abnormality) ([1]; Mid-high (cohort 1c), n=4): 1 (25) no. (%)
Eosinophils: Above (treatment-emergent nongraded abnormality) ([1]; Mid-high (cohort 1c), n=4): 1 (25) no. (%)
Eosinophils: Below (treatment-emergent nongraded abnormality) ([1]; Mid-high (cohort 1c), n=4): 0 no. (%)
Erythrocytes: Above (treatment-emergent nongraded abnormality) ([1]; Mid-high (cohort 1c), n=4): 2 (50) no. (%)
Erythrocytes: Below (treatment-emergent nongraded abnormality) ([1]; Mid-high (cohort 1c), n=4): 0 no. (%)
Hemoglobin Grade 1 (treatment-emergent worst toxicity grade) ([1]; Mid-high (cohort 1c), n=4): 0 no. (%)
Hemoglobin Grade 2 (treatment-emergent worst toxicity grade) ([1]; Mid-high (cohort 1c), n=4): 0 no. (%)
Hyperkalemia Grade 1 (treatment-emergent worst toxicity grade) ([1]; Mid-high (cohort 1c), n=4): 2 (50) no. (%)
Hyperkalemia Grade 2 (treatment-emergent worst toxicity grade) ([1]; Mid-high (cohort 1c), n=4): 0 no. (%)
Hypoglycemia Grade 1 (treatment-emergent worst toxicity grade) ([1]; Mid-high (cohort 1c), n=4): 0 no. (%)
Hyponatremia Grade 2 (treatment-emergent worst toxicity grade) ([1]; Mid-high (cohort 1c), n=4): 1 (25) no. (%)
Leukocytes: Above (treatment-emergent nongraded abnormality) ([1]; Mid-high (cohort 1c), n=4): 0 no. (%)
Lymphocytes/leukocytes: Above (treatment-emergent nongraded abnormality) ([1]; Mid-high (cohort 1c), n=4): 0 no. (%)
Lymphocytes/leukocytes: Below (treatment-emergent nongraded abnormality) ([1]; Mid-high (cohort 1c), n=4): 0 no. (%)
Lymphocytes: Above (treatment-emergent nongraded abnormality) ([1]; Mid-high (cohort 1c), n=4): 1 (25) no. (%)
Lymphocytes: Below (treatment-emergent nongraded abnormality) ([1]; Mid-high (cohort 1c), n=4): 0 no. (%)
Monocytes/leukocytes: Above (treatment-emergent nongraded abnormality) ([1]; Mid-high (cohort 1c), n=4): 0 no. (%)
Monocytes/leukocytes: Below (treatment-emergent nongraded abnormality) ([1]; Mid-high (cohort 1c), n=4): 0 no. (%)
Neutrophils/leukocytes: Above (treatment-emergent nongraded abnormality) ([1]; Mid-high (cohort 1c), n=4): 0 no. (%)
Neutrophils/leukocytes: Below (treatment-emergent nongraded abnormality) ([1]; Mid-high (cohort 1c), n=4): 0 no. (%)
50% effective concentration [2]: 0.09 to 9.50 ng/mL
Effect on viral load and clinical disease severity [3]: substantially reduced both viral load and clinical disease severity
